Data taken from ChEMBL document CHEMBL1152809, “Structure-activity relationships of orotidine-5'-monophosphate decarboxylase inhibitors as anticancer agents” (J Med Chem, 2009).
Calls of active or inactive are those of the source. No cut-off for these calls is given here.

Experiments:
PBMC = test: Cytotoxicity against human PBMC cells by WST1 assay; type: cell-based
Summary of the method: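 Donor PBMCs isolated on Ficoll-Hypaque from blood diluted 1:1 in PBS, washed twice in PBS and stimulated with 3 µg/mL concanavalin A. Seeded in triplicate at 10^5 cells/100 µL; compounds in water added immediately, 0-100 µM final. WST.1 absorbance at 440 nm on day 3; IC50 from OD versus concentration plots.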

[1] = Antitumor activity against human OCI-AML1 cells after 3 days by WST1 assay; type: functional, cell-based; conditions: ML1, 72 h
Summary of the method: (§1)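 Cell lines grown in Iscove's MDM with 5% FCS, 50 µM 2-mercaptoethanol, penicillin and streptomycin; suspension lines kept at 0.5-1.5 × 10^6 cells/mL, adherent lines subconfluent. Cells seeded in triplicate at 10^4 cells/100 µL. Compounds were dissolved in water and added immediately at 0 to 100 µM final. WST.1 read at 440 nm on day 3; IC50 taken from OD versus concentration plots.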

Hs-578T [2] = test: Antitumor activity against human Hs 578T cells up to 4 uM after 3 days by WST1 assay; type: functional, cell-based; summary of the method: as §1
[3] = Antitumor activity against human OCI-My 2 cells after 3 days by WST1 assay; type: functional, cell-based; conditions: 72 h; summary of the method: as §1
Homo sapiens = organism: Homo sapiens; test: Induction of apoptosis in human OCI-My 2 cells 4 uM by […]/propidium iodide staining assay; type: functional, cell-based
Summary of the method: (§2)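 Cells seeded in duplicate at 10^5 cells/mL; inhibitors added straight after seeding at 4 µM final, water in control wells. Cells harvested every 24 h, washed in PBS, stained with Annexin V/propidium iodide (1:200) and analysed by FACS; apoptotic cells scored as Annexin V+/PI-, necrotic as Annexin V+/PI+.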

[4] = Cytotoxicity against human CCD-967 cells up to 4 uM after 3 days by WST1 assay; type: cell-based; conditions: ccd-967, 72 h
Summary of the method: (§3)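 Cells grown in Iscove's MDM with 5% FCS, 50 µM 2-mercaptoethanol and antibiotics, kept subconfluent if adherent. Seeded in triplicate at 10^4 cells/100 µL with compounds (in water) added at once, 0 to 100 µM final. WST.1 formazan read at 440 nm on day 3; IC50 from OD versus concentration.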

T47D [5] = test: Antitumor activity against human T47D cells up to 4 uM after 3 days by WST1 assay; type: functional, cell-based; summary of the method: as §1
SKW3 = test: Induction of apoptosis in human SKW3 cells at 4 uM by annexin V/propidium iodide staining assay
[6] = Antitumor activity against human LOX cells after 3 days by WST1 assay; type: functional, cell-based; conditions: 72 h; summary of the method: as §1
ML1 = test: Induction of apoptosis in human OCI-AML1 cells by […]/propidium iodide staining assay; type: functional, cell-based; summary of the method: as §2
OCI-AML2 = test: Antitumor activity against human OCI-AML2 cells after 3 days by WST1 assay; type: functional, cell-based; conditions: OCI-AML2, 72 h; summary of the method: as §1
SNB-19 [7] = test: Antitumor activity against human SNB19 cells up to 4 uM after 3 days by WST1 assay; type: functional, cell-based; summary of the method: as §1
[8] = Antitumor activity against human MDA468 cells after 3 days by WST1 assay; type: functional, cell-based; conditions: MDA-MB-468, 72 h; summary of the method: as §1
MCF7 [9] = test: Antitumor activity against human MCF7 cells after 3 days by WST1 assay; type: functional, cell-based; conditions: MCF7, 72 h; summary of the method: as §1
[10] = Antitumor activity against human SKW3 cells after 3 days by WST1 assay; type: functional, cell-based; conditions: SKW3, 72 h; summary of the method: as §1
COLO 205 = test: Antitumor activity against human COLO205 cells after 3 days by WST1 assay; type: functional, cell-based; conditions: for IC50: COLO 205, 72 h; summary of the method: as §1
OCI-Ly7 = test: Induction of apoptosis in human OCI-LY7 cells 4 uM by […]/propidium iodide staining assay; type: functional, cell-based; summary of the method: as §2
[11] = Antitumor activity against human OCI-LY7 cells after 3 days by WST1 assay; type: functional, cell-based; conditions: OCI-Ly7, 72 h; summary of the method: as §1
OVCAR-4 = test: Antitumor activity against human OVCAR4 cells after 3 days by WST1 assay; type: functional, cell-based; conditions: for IC50: OVCAR-4, 72 h; summary of the method: as §1
[12] = target: T1, Uridine 5'-monophosphate synthase (Homo sapiens, UniProt P11172); test: (§4) Irreversible inhibition of human ODCase
T1 sequence (P11172 whole entry): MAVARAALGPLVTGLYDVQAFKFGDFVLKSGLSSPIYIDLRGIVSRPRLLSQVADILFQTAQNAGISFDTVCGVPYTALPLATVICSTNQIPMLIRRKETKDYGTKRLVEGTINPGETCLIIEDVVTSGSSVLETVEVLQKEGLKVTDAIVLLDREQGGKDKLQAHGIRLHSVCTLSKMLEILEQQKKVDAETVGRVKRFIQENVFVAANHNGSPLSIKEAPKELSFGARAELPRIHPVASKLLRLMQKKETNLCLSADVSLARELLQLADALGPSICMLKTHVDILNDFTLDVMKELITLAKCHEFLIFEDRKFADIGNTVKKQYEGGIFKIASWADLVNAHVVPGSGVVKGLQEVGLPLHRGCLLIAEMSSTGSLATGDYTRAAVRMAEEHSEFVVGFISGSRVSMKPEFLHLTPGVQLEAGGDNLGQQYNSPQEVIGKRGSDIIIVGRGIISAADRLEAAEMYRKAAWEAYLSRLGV

[13] = target: T2, Uridine 5'-monophosphate synthase (Homo sapiens) (UniProt P11172); test: as §4
T2 sequence (whole entry): T1 sequence (P11172 whole entry)

[14] = target: Orotidine 5'-phosphate decarboxylase (Methanobacterium thermoautotrophicum, UniProt O26232); test: Reversible inhibition of Methanobacterium thermoautotrophicum ODCase; design: species or system Methanothermobacter thermautotrophicus
Summary of the method: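 Inhibitor levels span 0-1.0 µM up to 0-4.0 mM depending on compound. Rates from heat flow fitted to a competitive model for Ki; experiments in triplicate.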

[15] = target: T1, Uridine 5'-monophosphate synthase; test: Reversible inhibition of human ODCase
Summary of the method: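 Human ODCase at 60 nM in 50 mM Tris, 1 mM DTT, assayed by ITC at 37 °C. Enzyme mixed with inhibitor (stocks in 50 mM Tris pH 7.5) and the reaction started with OMP, 15 or 20 µM final. Inhibitor ranges from 0-1.0 µM up to 0-500 µM. Ki from direct fit of decarboxylation rates; triplicates.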

SNB-19 [16] = test: Antitumor activity against human SNB19 cells up to 50 uM after 3 days by WST1 assay; type: functional, cell-based; summary of the method: as §1
PC-3 = test: Antitumor activity against human PC3 cells up to 50 uM after 3 days by WST1 assay; type: functional, cell-based; summary of the method: as §1
Hs-578T [17] = test: Antitumor activity against human Hs 578T cells up to 50 uM after 3 days by WST1 assay; type: functional, cell-based; summary of the method: as §1
T47D [18] = test: Antitumor activity against human T47D cells up to 50 uM after 3 days by WST1 assay; type: functional, cell-based; summary of the method: as §1
[19] = Cytotoxicity against human CCD-967 cells up to 50 uM after 3 days by WST1 assay; type: cell-based; conditions: ccd-967, 72 h; summary of the method: as §3
MCF7 [20] = test: Antitumor activity against human MCF7 cells up to 50 uM after 3 days by WST1 assay; type: functional, cell-based; summary of the method: as §1
MDA-MB-468 = test: Antitumor activity against human MDA468 cells up to 50 uM after 3 days by WST1 assay; type: functional, cell-based; summary of the method: as §1
[21] = tested on: Methanothermobacter thermautotrophicus; test: (§5) Irreversible inhibition of Methanobacterium thermoautotrophicum ODCase
[22] = as §5; design: species or system Methanothermobacter thermautotrophicus

Orotidine 5'-phosphate decarboxylase, sequence (O26232 whole entry): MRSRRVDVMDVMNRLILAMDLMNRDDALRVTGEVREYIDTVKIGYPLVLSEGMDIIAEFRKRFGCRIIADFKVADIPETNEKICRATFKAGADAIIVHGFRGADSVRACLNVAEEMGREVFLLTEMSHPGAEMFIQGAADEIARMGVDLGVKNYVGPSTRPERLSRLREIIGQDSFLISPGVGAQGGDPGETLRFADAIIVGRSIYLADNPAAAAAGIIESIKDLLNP

SMILES	IC50 (OCI-AML2)	IC50 (MCF7 [9])	IC50 (COLO 205)	IC50 (OVCAR-4)	Ki [14]	IC50 [1]	IC50 [3]	IC50 [6]	IC50 [8]	IC50 [10]	IC50 [11]	Activity (SNB-19 [16])	Activity (PC-3)	Activity (Hs-578T [17])	Activity (T47D [18])	Activity [19]	further results
[N-]=[N+]=Nc1c(F)c(=O)[nH]c(=O)n1[C@@H]1O[C@H](CO)[C@@H](O)[C@H]1O	700 nM	1000 nM	3800 nM	1500 nM	–	600 nM	600 nM	2300 nM	1800 nM	400 nM	700 nM	–	–	–	–	–	IC50 (PBMC): > 10000 nM; Activity (Hs-578T [2]): inactive; Activity (Homo sapiens): Active; Activity [4]: Not Active; Activity (T47D [5]): inactive; Activity (SKW3): Active; Activity (ML1): Active; Activity (SNB-19 [7]): inactive; Activity (OCI-Ly7): Active
[N-]=[N+]=Nc1c(F)c(=O)[nH]c(=O)n1[C@@H]1O[C@H](COP(=O)(O)O)[C@@H](O)[C@H]1O	–	–	–	–	360 nM	–	–	–	–	–	–	–	–	–	–	–	Ki [12]: 18200 nM; Kinact [13]: 41 h⁻¹
Nc1c(F)c(=O)[nH]c(=O)n1[C@@H]1O[C@H](COP(=O)(O)O)[C@@H](O)[C@H]1O	–	–	–	–	11400 nM	–	–	–	–	–	–	–	–	–	–	–	Ki [15]: 16600 nM
CCc1c(F)c(=O)[nH]c(=O)n1[C@@H]1O[C@H](COP(=O)(O)O)[C@@H](O)[C@H]1O	–	–	–	–	29000 nM	–	–	–	–	–	–	–	–	–	–	–	Ki [15]: 350 nM
O=Cc1c(F)c(=O)[nH]c(=O)n1[C@@H]1O[C@H](CO)[C@@H](O)[C@H]1O	700 nM	23700 nM	–	–	–	300 nM	400 nM	400 nM	1900 nM	300 nM	600 nM	inactive	inactive	inactive	inactive	Not Active	Activity (Homo sapiens): Active; Activity (SKW3): Active; Activity (ML1): Active; Activity (OCI-Ly7): Active
O=c1[nH]c(=O)n([C@@H]2O[C@H](CO)[C@@H](O)[C@H]2O)c(I)c1Br	> 50000 nM	> 50000 nM	> 50000 nM	> 50000 nM	–	> 50000 nM	> 50000 nM	> 50000 nM	> 50000 nM	> 50000 nM	> 50000 nM	inactive	inactive	inactive	inactive	Not Active	Activity (MCF7 [20]): inactive; Activity (MDA-MB-468): inactive
O=c1[nH]c(=O)n([C@@H]2O[C@H](COP(=O)(O)O)[C@@H](O)[C@H]2O)cc1F	–	–	–	–	645000 nM	–	–	–	–	–	–	–	–	–	–	–	Ki [15]: 98000 nM
O=c1[nH]c(=O)n([C@@H]2O[C@H](COP(=O)(O)O)[C@@H](O)[C@H]2O)c(I)c1F	–	–	–	–	–	–	–	–	–	–	–	–	–	–	–	–	Ki [12]: 1100 nM; Kinact [13]: 158 h⁻¹

Second part, led by results:

IC50 (OCI-AML2)	IC50 (MCF7 [9])	IC50 (COLO 205)	IC50 (OVCAR-4)	Ki [14]	SMILES	IC50 [1]	IC50 [3]	IC50 [6]	IC50 [8]	IC50 [10]	IC50 [11]	Activity (SNB-19 [16])	Activity (PC-3)	Activity (Hs-578T [17])	Activity (T47D [18])	Activity [19]	further results
900 nM	1400 nM	3300 nM	2000 nM	–	Nc1c(F)c(=O)[nH]c(=O)n1[C@@H]1O[C@H](CO)[C@@H](O)[C@H]1O	700 nM	900 nM	3400 nM	2600 nM	600 nM	1300 nM	–	–	–	–	–	IC50 (PBMC): > 10000 nM; Activity (Hs-578T [2]): inactive; Activity (Homo sapiens): Active; Activity [4]: Not Active; Activity (T47D [5]): inactive; Activity (SKW3): Active; Activity (ML1): Active; Activity (SNB-19 [7]): inactive; Activity (OCI-Ly7): Active
> 50000 nM	> 50000 nM	–	–	–	O=Cc1cc(=O)[nH]c(=O)n1[C@@H]1O[C@H](CO)[C@@H](O)[C@H]1O	> 50000 nM	> 50000 nM	> 50000 nM	> 50000 nM	> 50000 nM	> 50000 nM	inactive	inactive	inactive	inactive	Not Active	Activity (MCF7 [20]): inactive; Activity (COLO 205): inactive; Activity (MDA-MB-468): inactive; Activity (OVCAR-4): inactive
–	–	–	–	200 nM	[N-]=[N+]=Nc1cc(=O)[nH]c(=O)n1[C@@H]1O[C@H](COP(=O)(O)O)[C@@H](O)[C@H]1O	–	–	–	–	–	–	–	–	–	–	–	Kinact [21]: 61.2 h⁻¹; Ki [22]: 600 nM
> 50000 nM	> 50000 nM	> 50000 nM	> 50000 nM	–	O=c1cc(I)n([C@@H]2O[C@H](CO)[C@@H](O)[C@H]2O)c(=O)[nH]1	15300 nM	27800 nM	> 50000 nM	> 50000 nM	18900 nM	> 50000 nM	inactive	inactive	inactive	inactive	Not Active	Activity (MCF7 [20]): inactive; Activity (MDA-MB-468): inactive
